Compound activity: PubChem, Johns Hopkins Ion Channel Center
TRPC4 agonist: TRPC4 (mouse) channel activation. HEK293 TRPC4beta/mu-opioid, Fluo4 calcium fluorescence; active compounds read high. B-score at 10 µM. 0.49% of 310,000 active. Q9QUQ5;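 active means B-score above 5 SD of library B-scores, and initial fluorescence ratio not above library mean plus 5 SD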;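 further: positive B-score marks a calcium rise read as TRPC4 activation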
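Material: HEK293 stable line with TRPC4beta plus mu-opioid receptor; technique: Fluo4 calcium-sensitive dye fluorescence, kinetic, 1 Hz baseline; timing: Fluo4 dye loading 45 min at room temperature, 110 s recording; controls: assay buffer as low control, maximal DAMGO as high control; read-out: integrated baseline-normalised fluorescence ratio, converted to per-well B score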
TRPC4 block: TRPC4 (mouse) channel inhibition; Q9QUQ5; HEK293 TRPC4beta/mu-opioid, DAMGO-evoked Fluo4 calcium flux; active compounds read low; B-score at 10 µM; 0.39% of 300,000 active;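 active means B-score over 3 SD under the library average, no early fluorescence shift, positive overall ratio signal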
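Test system – stable TRPC4beta/mu-opioid receptor HEK293 cells · Probe or stimulus – DAMGO, a submaximal dose followed by a maximal one · Dosing – one concentration per compound · Signal – Fluo4 calcium fluorescence by kinetic imaging, 5 s 1 Hz baseline · Evaluation – per-well B score of integrated baseline-normalized Fluo4 ratio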
TRPC6 act: activators of mouse TRPC6 channel; Q61143; HEK293-TRPC6 membrane potential dye fluorescence; active compounds read high; B-score at 10 µM; 0.13% of 310,000 active; AID 2550;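 active means B-score of the integrated fluorescence ratio above library mean plus 3 SD, and starting fluorescence ratio within library mean plus 5 SD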;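 further: higher score means more depolarization so channel activation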
Target sequence (Q61143 whole entry, looked up): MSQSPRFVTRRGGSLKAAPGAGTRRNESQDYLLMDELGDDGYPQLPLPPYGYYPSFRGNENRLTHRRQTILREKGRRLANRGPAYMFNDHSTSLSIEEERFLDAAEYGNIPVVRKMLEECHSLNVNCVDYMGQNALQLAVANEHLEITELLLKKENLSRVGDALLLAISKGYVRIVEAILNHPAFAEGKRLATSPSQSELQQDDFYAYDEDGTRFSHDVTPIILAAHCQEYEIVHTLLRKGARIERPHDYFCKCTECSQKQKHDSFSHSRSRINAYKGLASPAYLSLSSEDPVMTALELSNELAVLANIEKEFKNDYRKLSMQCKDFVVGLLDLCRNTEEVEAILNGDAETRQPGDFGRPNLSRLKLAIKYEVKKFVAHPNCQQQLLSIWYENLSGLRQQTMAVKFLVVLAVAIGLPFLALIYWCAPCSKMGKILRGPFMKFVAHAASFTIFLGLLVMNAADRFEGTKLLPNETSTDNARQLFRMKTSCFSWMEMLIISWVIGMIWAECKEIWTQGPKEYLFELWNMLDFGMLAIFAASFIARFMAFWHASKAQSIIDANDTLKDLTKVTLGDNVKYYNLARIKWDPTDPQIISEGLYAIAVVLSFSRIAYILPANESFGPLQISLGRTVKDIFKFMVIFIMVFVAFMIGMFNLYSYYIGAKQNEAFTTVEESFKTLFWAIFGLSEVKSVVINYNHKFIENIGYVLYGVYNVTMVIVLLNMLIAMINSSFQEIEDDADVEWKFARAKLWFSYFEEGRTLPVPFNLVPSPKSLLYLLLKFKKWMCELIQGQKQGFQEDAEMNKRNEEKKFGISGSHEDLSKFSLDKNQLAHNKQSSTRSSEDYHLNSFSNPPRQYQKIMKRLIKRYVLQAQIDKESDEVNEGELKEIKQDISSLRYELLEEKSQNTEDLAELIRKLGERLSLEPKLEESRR
TRPC4 PAM: TRPC4 (mouse) allosteric potentiation; HEK293 TRPC4beta/mu-opioid, DAMGO EC20, Fluo-4 Ca2+ flux; active compounds read high; 0.42% of 310,000 active; B-score at 10 µM; Q9QUQ5;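 active means B-score of calcium response area above 5 SD of library B-scores, with initial fluorescence ratio within 5 SD of library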
TRPC6 inh: inhibitors of mouse TRPC6 channel; Q61143; HEK293-TRPC6, membrane potential dye, ACh-evoked depolarization; active compounds read low; B-score at 10 µM; 1.1% of 310,000 active; AID 2553;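 active means B-score under library mean minus 3 SD, initial fluorescence not abnormally high, positive integrated signal ratio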;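 further: B-score derived from integrated fluorescence ratio over the kinetic read; more negative B-score means stronger inhibition of depolarization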
Large screens that a line does not name were inactive. Compounds with a hit are over-represented: about 2.3% of the library has one in this group of screens.

CC(C)Oc1ccc(CNC(=O)C2CCCN(S(=O)(=O)N3CCOCC3)C2)cc1 (centres undefined)	none
O=C1COc2ccc(C(=O)COc3ccc(Cl)cc3Br)cc2N1	none
CCN(CC)c1ncnc2scc(C3COc4ccccc4O3)c12 (centres undefined)	TRPC4 block -7
Cc1nn(C)c(C(=O)Sc2cccc(Cl)c2)c1[N+](=O)[O-]	none
COc1cc(/C=C2\S/C(=N/S(=O)(=O)Cc3ccccc3)NC2=O)c([N+](=O)[O-])cc1OC	none
COc1ccc(C(CNC(=O)c2cccc(NS(=O)(=O)c3ccc(C)c(F)c3)c2)N(C)C)cc1 (centres undefined)	TRPC4 agonist 81
COCCNc1cc(C)nc2cc(-c3ccc(C)cc3)nn12	none
Fc1ccc(C(c2nnnn2Cc2ccco2)N2CCN(C3CCCCC3)CC2)cc1 (centres undefined)	TRPC4 agonist 196
COC(=O)[C@@]12CCCCN1[C@H](c1ccc(-c3cccc(Cl)c3)c(OC)c1)[C@H]1C(=O)N(C)C(=O)[C@H]12	TRPC4 PAM 25
c1ccc(CCNc2nc(-c3ccccn3)nc3ccccc23)cc1	TRPC4 block -6
COc1ccc(-c2cc(C(=O)NCC(c3ccccc3)N(C)C)c3ccccc3n2)cc1OC (centres undefined)	TRPC4 agonist 90
CC(C)(C(N)=O)N1CCN(c2ncc(C(F)(F)F)cc2Cl)CC1	TRPC4 agonist 61
CC(=O)c1ccc(S(=O)(=O)NC2CCSc3ccccc32)cc1 (centres undefined)	none
CCc1ccc(C(=O)c2cnc3ccc(OC)cc3c2N2CCN(CC)CC2)cc1	TRPC4 agonist 230
Cc1nn(-c2ccccc2)c(Cl)c1/C=N/Nc1ccc(S(=O)(=O)Nc2ccccc2C(=O)O)cc1[N+](=O)[O-]	TRPC4 block -6
O=C(Cc1cn(Cc2cccc(Cl)c2)c2ccccc12)N1CCCC1	TRPC4 PAM 16
Cc1onc(-c2ccccc2)c1C(=O)NC(=S)NNC(=O)c1ccncc1	none
Oc1ccc(Nc2ccnc3cc(Cl)ccc23)cc1	none
CN(C)C(CNC(=O)c1cc2ccccc2oc1=O)c1ccccc1 (centres undefined)	TRPC4 agonist 87, TRPC4 block -6
COCCn1c(SCc2nc3ccccc3c(=O)[nH]2)nc2ccccc2c1=O	none
N#Cc1ccc(OCC(O)CN2CCN(c3ncc(C(F)(F)F)cc3Cl)CC2)cc1 (centres undefined)	TRPC4 PAM 25
O=C(COC(=O)c1ccccc1C(=O)c1ccc(Cl)cc1)NCCc1ccccc1	TRPC4 PAM 14
O=C(Nc1ccncc1)Nc1ccc(Cl)cc1	none
COC(=O)C1CC(Cl)CN1c1ncc(C(F)(F)F)cc1Cl (centres undefined)	TRPC4 PAM 11
COc1ccccc1N1CCN(CC(=O)Nc2ccc(CN3CCCCC3)cc2)CC1	none
O=C(O)CCc1cc(I)c(Oc2ccc(O)c(I)c2)c(I)c1	TRPC4 agonist 59
CN1CCN(c2ccc(Cl)cc2NC(=O)/C=C/c2cccc(F)c2)CC1	TRPC4 PAM 31
O=C(Cn1ncc2c([nH]c3ccccc32)c1=O)Nc1ccc(CN2CCCCC2)cc1	none
CCOc1ccc(-n2cnnn2)cc1S(=O)(=O)NCc1ccccc1	TRPC4 block -7
N=c1n(Cc2ccccc2)c2ccccc2n1Cc1ccccc1	none
COc1cc(CNC2CCCC2)cc(Br)c1OCC(=O)Nc1ccccc1C	none
S=C(NCCc1ccccc1)Nc1ccc(Br)cn1	TRPC4 PAM 11
CC1=C(C(=O)NCc2ccccc2)C(c2ccccc2OCC(N)=O)NC(=O)N1 (centres undefined)	none
COc1cc(/C=C/C(=O)OCC(=O)Nc2c(C)n(C)n(-c3ccccc3)c2=O)ccc1OCC#N	TRPC4 agonist 125
COc1ccc(C(CNC(=O)c2ccc(S(=O)(=O)Nc3ccc(F)cc3)cc2)N(C)C)cc1 (centres undefined)	TRPC4 agonist 66
CN(CCc1nc2ccc(Cl)cc2[nH]1)Cc1nc(CC2CC2)no1	TRPC4 agonist 105
Cc1cccc(Nc2nc(N)c([N+](=O)[O-])c(NCc3ccco3)n2)c1	TRPC4 PAM 10
COc1ccc(-c2csc(NC(=O)C3CCN(c4ncnc5sc(C)c(C)c45)CC3)n2)cc1OC	none
COc1cc(/C=C2/C(=O)NN(c3cccc(C)c3)C2=O)ccc1OC(=O)c1ccco1	TRPC4 PAM 22
Cc1ccc(NC(=S)NC2CC3CCCC(C2)N3Cc2cccs2)cc1 (centres undefined)	TRPC4 agonist 48
Nc1[nH][nH]c(=O)c1N=Nc1cccc(Cl)c1	TRPC4 PAM 10
CC(C)Oc1cccc(C(=O)C2CCCN(Cc3cnn(C(C)C)c3)C2)c1 (centres undefined)	TRPC4 block -6
COC(=O)c1ccc(/C=N/OCC(=O)NC2CCCC(C)C2C)cc1 (centres undefined)	none
Cc1ccc(-n2nc3c(=O)n(CCCC(=O)NCc4ccco4)nc(C)c3c2C)cc1	none
Cc1cc(C)c(C)c(OCCCOc2cccc3cccnc23)c1	TRPC4 PAM 19
CCOC(=O)COc1cc(-n2c(=S)[nH]c3ccccc3c2=O)c(Cl)cc1Cl	TRPC4 PAM 31
COc1ccc(C(=O)NC(=S)NNC(=O)c2c(-c3ccccc3)noc2C)cc1OC	TRPC4 agonist 85
CCn1cc(CN2CCC(n3nccc3NC(=O)CCc3ccccc3)CC2)cn1	TRPC4 agonist 73
Cc1nc(N)ncc1Sc1ccccc1	none
COc1ccc(C2CCCN2C(=O)Nc2ccc(Cl)cc2)cc1OC (centres undefined)	none
CCn1c(-c2ccccc2)csc1=Nc1ccc(O)cc1	TRPC4 block -5
COc1cc(NC(N)=S)c(OC)cc1Cl	none
CN1C2C=C(N(CCc3ccccc3)C(=O)c3ccc(Cl)cc3)CC1CC2 (centres undefined)	TRPC4 agonist 99
COC(=O)c1cc(Cl)nc2ccccc12	none
CC(Oc1ccc2c3c(c(=O)oc2c1)CCC3)C(=O)NCc1cccnc1 (centres undefined)	none
O=C(Nc1nnc(-c2cccs2)o1)c1cccc(C(F)(F)F)c1	TRPC4 agonist 127
Cc1cc(C(=O)NCCCN2CCN(c3cc(Cl)ccc3C)CC2)n(-c2ccccc2)n1	TRPC4 block -6
CCCC1(c2ccccc2)NC(=O)N(CC(=O)c2[nH]c(C)c(C(=O)OCC)c2C)C1=O (centres undefined)	TRPC4 PAM 15
C=CCN(C)CC/C=C1\c2ccccc2CSc2ccccc21	TRPC4 block -5
Clc1ccc(SCc2cn3ccccc3n2)cc1	none
O=C(COc1ccc(Cl)cc1)NC1=NN(c2ccccc2)C(=O)C1	none
CCOc1ccc(C(=O)NCC(=O)N2CCc3ccccc3C2)cc1OCC	none
